In EPA's CvTdb concentration-time database:

Assays:
[1] = tested on: Rat; assay: concentration in brain after dosing; details: 12 h; dosed: Perfluorohexane-1-sulphonic acid – potassium salt; 16 mg/kg; oral; Female; F344
[2] = tested on: Rat; assay: concentration in kidney after dosing; details: 6 h; dosed: Perfluorohexane-1-sulphonic acid – potassium salt; 16 mg/kg; oral; Female; F344
[3] = tested on: Rat; assay: concentration in brain after dosing; details: 12 h; dosed: Perfluorohexane-1-sulphonic acid – potassium salt; 16 mg/kg; oral; Female; F344; remark: listed apart in the source
[4] = tested on: Rat; assay: concentration in liver after dosing; details: 3 h; dosed: Perfluorohexane-1-sulphonic acid – potassium salt; 16 mg/kg; oral; Female; F344
[5] = tested on: Rat; assay: concentration in brain after dosing; details: 192 h; dosed: Perfluorohexane-1-sulphonic acid – potassium salt; 16 mg/kg; oral; Female; F344
[6] = tested on: Rat; assay: concentration in liver after dosing; details: 3 h; dosed: Perfluorohexane-1-sulphonic acid – potassium salt; 16 mg/kg; oral; Female; Harlan Sprague Dawley
[7] = tested on: Rat; assay: concentration in plasma after dosing; details: 20 min; dosed: Pyridine; 10 mg/kg; iv; Male; F344
[8] = tested on: Rat; assay: concentration in plasma after dosing; details: dosed: Pyridine, 5 mg/kg, iv, Male, F344
[9] = tested on: Rat; assay: concentration in plasma after dosing; details: dosed: Pyridine, 5 mg/kg, oral, Male, F344
[10] = tested on: human; assay: concentration in blood after dosing; negative times count back from the end of exposure; details: dosed: trichloroethylene, 100 ppm, inhalation, duration: 4 hr, person
How it was run: (§1)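 Concentration-versus-time or amount-versus-time points were compiled from published in vivo toxicokinetic studies and from two structured collections. The studies were found by PubMed searching, classifier screening and manual review. Points were mostly digitised from plot screenshots with WebPlotDigitizer, otherwise copied from tables, and kept in the reported units. Dose, route, subject details and medium were curated by hand from each paper, and sampling and analytical methods follow each source and were often unreported.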

[11] = tested on: Rat; assay: concentration in plasma after dosing; details: dosed: 2,4-Dichlorophenoxyacetic acid, 2.0 mg/kg, iv, Male, Sprague-Dawley
[12] = tested on: Rat; assay: concentration in plasma after dosing; details: dosed: 2,4-Dichlorophenoxyacetic acid, 2.0 mg/kg, iv, Male, Sprague-Dawley; remark: listed apart in the source
[13] = tested on: human; details: dosed: trichloroethylene, 100 ppm, inhalation, duration: 4 hr, person
How it was run: as §1

[14] = tested on: Rat; assay: concentration in plasma after dosing; details: dosed: 2-Hydroxy-4-methoxybenzophenone, 100 mg/kg, oral, Female, F344
[15] = tested on: Rat; assay: concentration in plasma after dosing; details: 5 min; dosed: alpha-Thujone; 25 mg/kg; oral; Male; Harlan Sprague Dawley
[16] = tested on: Rat; assay: concentration in plasma after dosing; details: 6 h; dosed: alpha-Thujone; 50 mg/kg; oral; Female; Harlan Sprague Dawley
[17] = tested on: Rat; assay: concentration in plasma after dosing; details: 6 h; dosed: alpha-Thujone; 50 mg/kg; oral; Female; Harlan Sprague Dawley; remark: listed apart in the source
[18] = tested on: Rat; assay: concentration in brain after dosing; details: 0.5 h; dosed: alpha-Thujone; 25 mg/kg; oral; Female; Harlan Sprague Dawley
[19] = tested on: Rat; assay: concentration in brain after dosing; details: 5 min; dosed: alpha-Thujone; 25 mg/kg; oral; Male; Harlan Sprague Dawley
[20] = tested on: Rat; assay: concentration in plasma after dosing; details: 3 h; dosed: alpha-Thujone; 50 mg/kg; oral; Male; Harlan Sprague Dawley
[21] = tested on: Rat; assay: concentration in brain after dosing; details: 0.5 h; dosed: alpha-Thujone; 50 mg/kg; oral; Male; Harlan Sprague Dawley
[22] = tested on: Rat; assay: concentration in plasma after dosing; details: 3 h; dosed: alpha-Thujone; 50 mg/kg; oral; Female; Harlan Sprague Dawley
[23] = tested on: Rat; assay: concentration in brain after dosing; details: 3 h; dosed: alpha-Thujone; 25 mg/kg; oral; Female; Harlan Sprague Dawley
[24] = tested on: Rat; assay: concentration in plasma after dosing; details: 0.5 h; dosed: alpha-Thujone; 50 mg/kg; oral; Male; Harlan Sprague Dawley
[25] = tested on: Rat; assay: concentration in brain after dosing; details: 2 min; dosed: alpha-Thujone; 50 mg/kg; oral; Female; Harlan Sprague Dawley
[26] = tested on: Rat; assay: concentration in brain after dosing; details: 10 min; dosed: alpha-Thujone; 50 mg/kg; oral; Female; Harlan Sprague Dawley
[27] = tested on: Rat; assay: concentration in plasma after dosing; details: 1.5 h; dosed: Primidone; 30 mg/kg; oral; Female; F344
[28] = tested on: Rat; assay: concentration in plasma after dosing; details: 0.25 h; dosed: Primidone; 30 mg/kg; oral; Male; F344
[29] = tested on: Rat; assay: concentration in plasma after dosing; details: 3 h; dosed: Primidone; 30 mg/kg; oral; Male; F344

O=S(=O)([O-])C(F)(F)C(F)(F)C(F)(F)C(F)(F)C(F)(F)C(F)(F)F.[K+] [Perfluorohexane-1-sulphonic acid – potassium salt]
concentration in brain [1]: 1520 ng/g | concentration in kidney [2]: 36400 ng/g | concentration in brain [3]: 1770 ng/g | concentration in liver [4]: 57000 ng/g | concentration in brain [5]: 834 ng/g | concentration in liver [6]: 57400 ng/g

c1ccncc1 [Pyridine]
concentration in plasma [7]: 4020 ng/mL | concentration in plasma ([8]; 2 h): 2780 ng/mL | concentration in plasma ([8]; 14 h): 89 ng/mL | concentration in plasma ([9]; 5 min): 2490 ng/mL | concentration in plasma ([9]; 4 h): 2550 ng/mL

OCC(Cl)(Cl)Cl [trichloroethanol (free)]
concentration in blood ([10]; 0.2798 h): 3060 ng/mL | concentration in blood ([10]; 0.518 h): 2980 ng/mL | concentration in blood ([10]; 1.034 h): 2890 ng/mL | concentration in blood ([10]; 2.025 h): 2710 ng/mL | concentration in blood ([10]; 4.029 h): 2290 ng/mL | concentration in blood ([10]; 5.972 h): 2030 ng/mL | concentration in blood ([10]; 7.955 h): 1690 ng/mL | concentration in blood ([10]; 9.937 h): 1480 ng/mL | concentration in blood ([10]; 11.96 h): 1270 ng/mL | concentration in blood ([10]; 13.96 h): 1070 ng/mL | concentration in blood ([10]; 15.94 h): 1010 ng/mL | concentration in blood ([10]; 17.94 h): 738 ng/mL | concentration in blood ([10]; -58 s, during exposure): 2860 ng/mL | concentration in blood ([10]; -0.9832 h, during exposure): 2280 ng/mL | concentration in blood ([10]; -2.028 h, during exposure): 1480 ng/mL | concentration in blood ([10]; -3.013 h, during exposure): 632 ng/mL | concentration in blood ([10]; -3.486 h, during exposure): 220 ng/mL

O=C(O)COc1ccc(Cl)cc1Cl [2,4-Dichlorophenoxyacetic acid]
concentration in plasma ([11]; 2.5 min): 28500 ng/mL | concentration in plasma ([11]; 10 min): 10400 ng/mL | concentration in plasma ([11]; 0.25 h): 14100 ng/mL | concentration in plasma ([11]; 0.5 h): 9550 ng/mL | concentration in plasma ([11]; 0.75 h): 5750 ng/mL | concentration in plasma ([11]; 2 h): 2070 ng/mL | concentration in plasma ([11]; 3 h): 419 ng/mL | concentration in plasma ([11]; 3.5 h): 410 ng/mL | concentration in plasma ([12]; 2.5 min): 26200 ng/mL | concentration in plasma ([12]; 0.25 h): 15300 ng/mL | concentration in plasma ([12]; 0.5 h): 6490 ng/mL | concentration in plasma ([12]; 0.75 h): 6000 ng/mL | concentration in plasma ([12]; 2 h): 1910 ng/mL | concentration in plasma ([12]; 2.5 h): 720 ng/mL | concentration in plasma ([12]; 3 h): 282 ng/mL

OCC(Cl)(Cl)Cl [trichloroethanol]
amount in urine after dosing ([13]; 1 h): 13 mg | amount in urine after dosing ([13]; 2 h): 11 mg | amount in urine after dosing ([13]; 4 h): 21.5 mg | amount in urine after dosing ([13]; 8 h): 36.3 mg | amount in urine after dosing ([13]; 12 h): 31.4 mg | amount in urine after dosing ([13]; 16 h): 26.7 mg | amount in urine after dosing ([13]; 24 h): 33.6 mg | amount in urine after dosing ([13]; 36 h): 39.7 mg | amount in urine after dosing ([13]; 48 h): 22.6 mg | amount in urine after dosing ([13]; 60 h): 17 mg | amount in urine after dosing ([13]; 72 h): 11.5 mg | amount in urine after dosing ([13]; 84 h): 6.52 mg | amount in urine after dosing ([13]; 96 h): 3.88 mg | amount in urine after dosing ([13]; 108 h): 6 mg | amount in urine after dosing ([13]; 120 h): 3.14 mg | amount in urine after dosing ([13]; 132 h): 2.17 mg | amount in urine after dosing ([13]; 144 h): 1.65 mg | amount in urine after dosing ([13]; 156 h): 0.88 mg | amount in urine after dosing ([13]; 168 h): 1.08 mg | amount in urine after dosing ([13]; 180 h): 1.17 mg

O=C(c1ccccc1)c1ccc(O)cc1O [2,4-Dihydroxybenzophenone]
concentration in plasma ([14]; 10 min): 58.3 ng/mL | concentration in plasma ([14]; 3 h): 67.4 ng/mL

CC(C)[C@]12CC(=O)[C@H](C)[C@H]1C2 [alpha-Thujone]
concentration in plasma [15]: 247 ng/mL | concentration in plasma [16]: 192 ng/mL | concentration in plasma [17]: 169 ng/mL | concentration in brain [18]: 987 ng/g | concentration in brain [19]: 360 ng/g | concentration in plasma [20]: 357 ng/mL | concentration in brain [21]: 5490 ng/g | concentration in plasma [22]: 244 ng/mL | concentration in brain [23]: 556 ng/g | concentration in plasma [24]: 2180 ng/mL | concentration in brain [25]: 13.2 ng/g | concentration in brain [26]: 1800 ng/g

CCC1(c2ccccc2)C(=O)NCNC1=O [Primidone]
concentration in plasma [27]: 20600 ng/mL | concentration in plasma [28]: 6800 ng/mL | concentration in plasma [29]: 7700 ng/mL
